Values after ≈ are worked out from the molar mass of the structure shown. Blank lines part the entries; values can stand above or below the molecule they belong to. Where a SMILES comes first, the peptide text is derived from it. [ ]: non-standard residue; d: D form. Orn = NCCC[C@H](N)C(=O)O
Columns and labels:
Pseudomonas aeruginosa [1] = test: Antimicrobial activity against Pseudomonas aeruginosa PAO1 after 20 hrs by broth microdilution method; format: functional; settings: PAO1, 20 h
In short: (§1)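 Pathogenic strains grown overnight on Columbia agar, colonies suspended in 0.9% saline to OD 0.1, diluted 1:300 in 1% TSB; final (1-2) × 10^5 cfu/well. Peptides 2-fold serially diluted in 1% TSB from 128 μg/mL, typically to 0.5 μg/mL. Incubated 37 °C, absorbance at 595 nm after 20 ± 2 h, in triplicate; MIC = lowest concentration with absorbance not exceeding medium only.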

Enterobacter cloacae [2] = test: Antimicrobial activity against Enterobacter cloacae Ha088 after 20 hrs by broth microdilution method; format: functional; settings: Ha088, 20 h
In short: (§2)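 Pathogens grown overnight on Columbia agar. Colonies suspended in 0.9% saline to OD 0.1, diluted 1:300 in 1% TSB, final (1-2) × 10^5 cfu/well. Peptides 2-fold serially diluted in 1% TSB from 128 to typically 0.5 μg/mL. Incubation at 37 °C; A595 read after 20 ± 2 h. MIC is the lowest concentration with absorbance not above medium only. Triplicate.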

Pseudomonas aeruginosa [3] = test: Antimicrobial activity against Pseudomonas aeruginosa 60811001 after 20 hrs by broth microdilution method; format: functional; settings: Pseudomonas aeruginosa, 60811001, 20 h; in short: as §1
Escherichia coli [4] = test: Antimicrobial activity against Escherichia coli 70419002 after 20 hrs by broth microdilution method; format: functional; settings: Escherichia coli, 70419002, 20 h; in short: as §2
Escherichia coli [5] = test: Antimicrobial activity against Escherichia coli 70502001 after 20 hrs by broth microdilution method; format: functional; settings: Escherichia coli, 70502001, 20 h; in short: as §2
Escherichia coli [6] = test: Antimicrobial activity against Escherichia coli 70329001 after 20 hrs by broth microdilution method; format: functional; settings: Escherichia coli, 70329001, 20 h; in short: as §2
[7] = Stability in 100% mouse serum assessed as half life at 75 ug/ml by MALDI-TOF-MS analysis; format: ADME, cell-free
In short: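 Peptide at 75 μg/mL final in pooled mouse serum (undiluted or 25% v:v aqueous), 37 °C. Triplicate aliquots taken at 0, 30, 60, 120 and 240 min and precipitated with 3% TCA on ice for 10 min. Supernatant neutralized with NaOH and analysed by RP-HPLC on C18 with TFA-containing gradient. Amounts expressed relative to 0 min; metabolites identified by MALDI-TOF-MS.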

Enterobacter cloacae [8] = test: Antimicrobial activity against Enterobacter cloacae 34654 after 20 hrs by broth microdilution method; format: functional; settings: Enterobacter cloacae, 34654, 20 h; in short: as §2
Stenotrophomonas [9] = test: Antimicrobial activity against Stenotrophomonas ICB 7789 after 20 hrs by broth microdilution method; format: functional; settings: ICB 7789, 20 h; in short: as §2
Acinetobacter baumannii [10] = test: Antimicrobial activity against Acinetobacter baumannii ICB 14072 after 20 hrs by broth microdilution method; format: functional; settings: ICB 14072, 20 h; in short: as §2
Proteus vulgaris [11] = test: Antimicrobial activity against Proteus vulgaris ICB 9081 after 20 hrs by broth microdilution method; format: functional; settings: ICB 9081, 20 h; in short: as §2
Micrococcus luteus = test: Antibacterial activity against Micrococcus luteus ATCC 10240 after 20 hrs by broth microdilution assay; format: functional; settings: ATCC 10240, 20 h
In short: (§3)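 Nutrient-broth overnight cultures diluted in 1% TSB; E. coli BL21AI 7.5 × 10^5 cells/well, M. luteus ATCC 10240 2 × 10^6 cells/well. Peptides serially 2-fold diluted in 1% TSB from 128 to typically 0.5 μg/mL. Incubation at 37 °C; A595 read after 20 ± 2 h. MIC is the lowest concentration with absorbance not above medium only. Triplicate.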

Escherichia coli [12] = test: Antibacterial activity against Escherichia coli BL21 AI after 20 hrs by broth microdilution assay; format: functional; in short: as §3
Klebsiella pneumoniae [13] = test: Antimicrobial activity against Klebsiella pneumoniae ATCC 27799 after 20 hrs by broth microdilution method; format: functional; settings: ATCC 27799, 20 h; in short: as §1
Acinetobacter baumannii [14] = test: Antimicrobial activity against Acinetobacter baumannii ICB 14067 after 20 hrs by broth microdilution method; format: functional; settings: ICB 14067, 20 h; in short: as §2
HeLa = test: Cytotoxicity against human HeLa cells at 600 ug/ml after 24 hrs by MTT assay; format: cell-based
In short: (§4)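 HeLa (1.5 × 10^4/well, seeded overnight) or SH-SY5Y (2 × 10^4/well, differentiated 5 days with 10 μM trans-retinoic acid) in DMEM/Ham's F-12 with 5% or 15% FBS. Peptide added at 600 μg/mL for 24 h at 37 °C, 5% CO2. MTT 0.5 mg/mL for 4 h, then SDS/HCl for 16 h; A590 read against 650 nm. Normalized to PBS (100%); DMSO 12% as positive control.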

Escherichia coli [15] = test: Antimicrobial activity against Escherichia coli 70430001 after 20 hrs by broth microdilution method; format: functional; settings: Escherichia coli, 70430001, 20 h; in short: as §2
Enterobacter cloacae [16] = test: Antimicrobial activity against Enterobacter cloacae Ha185 after 20 hrs by broth microdilution method; format: functional; settings: Ha185, 20 h; in short: as §1
Klebsiella pneumoniae [17] = test: Antimicrobial activity against Klebsiella pneumoniae DSM 681 after 20 hrs by broth microdilution method; format: functional; settings: DSM 681, 20 h; in short: as §2
Escherichia coli [18] = test: Antimicrobial activity against Escherichia coli Neumann after 20 hrs by broth microdilution method; format: functional; in short: as §2
Stenotrophomonas [19] = test: Antimicrobial activity against Stenotrophomonas ICB 7569 after 20 hrs by broth microdilution method; format: functional; settings: ICB 7569, 20 h; in short: as §2
Klebsiella pneumoniae [20] = test: Antimicrobial activity against Klebsiella pneumoniae ATCC 12657 after 20 hrs by broth microdilution method; format: functional; settings: ATCC 12657, 20 h; in short: as §2
Pseudomonas aeruginosa [21] = test: Antimicrobial activity against Pseudomonas aeruginosa 61118003 after 20 hrs by broth microdilution method; format: functional; settings: Pseudomonas aeruginosa, 61118003, 20 h; in short: as §1
Escherichia coli [22] = test: Antimicrobial activity against Escherichia coli 205024 after 20 hrs by broth microdilution method; format: functional; settings: Escherichia coli, 205024, 20 h; in short: as §2
Proteus vulgaris [23] = test: Antimicrobial activity against Proteus vulgaris ICB 9095 after 20 hrs by broth microdilution method; format: functional; settings: ICB 9095, 20 h; in short: as §2
Pseudomonas aeruginosa [24] = test: Antimicrobial activity against Pseudomonas aeruginosa Walter after 20 hrs by broth microdilution method; format: functional; in short: as §1
Pseudomonas aeruginosa [25] = test: Antimicrobial activity against Pseudomonas aeruginosa ATCC 27853 after 20 hrs by broth microdilution method; format: functional; settings: ATCC 27853, 20 h; in short: as §1
Acinetobacter baumannii [26] = test: Antimicrobial activity against Acinetobacter baumannii M17 after 20 hrs by broth microdilution method; format: functional; settings: M17, 20 h; in short: as §2
Acinetobacter baumannii [27] = test: Antimicrobial activity against Acinetobacter baumannii ICB 14073 after 20 hrs by broth microdilution method; format: functional; settings: ICB 14073, 20 h; in short: as §2
Stenotrophomonas [28] = test: Antimicrobial activity against Stenotrophomonas ICB 308054 after 20 hrs by broth microdilution method; format: functional; settings: ICB 308054, 20 h; in short: as §2
Pseudomonas aeruginosa [29] = test: Antimicrobial activity against Pseudomonas aeruginosa 70108001 after 20 hrs by broth microdilution method; format: functional; settings: Pseudomonas aeruginosa, 70108001, 20 h; in short: as §1
Klebsiella pneumoniae [30] = test: Antimicrobial activity against Klebsiella pneumoniae 57 USA after 20 hrs by broth microdilution method; format: functional; in short: as §2
Pseudomonas aeruginosa [31] = test: Antimicrobial activity against Pseudomonas aeruginosa DSM 3227 after 20 hrs by broth microdilution method; format: functional; settings: DSM 3227, 20 h; in short: as §1
SH-SY5Y = test: Cytotoxicity against human SH-SY5Y cells at 600 ug/ml after 24 hrs by MTT assay; format: cell-based; in short: as §4
Enterobacter cloacae [32] = test: Antimicrobial activity against Enterobacter cloacae Ha089 after 20 hrs by broth microdilution method; format: functional; settings: Ha089, 20 h; in short: as §2
Pseudomonas aeruginosa [33] = test: Antimicrobial activity against Pseudomonas aeruginosa 60909001 after 20 hrs by broth microdilution method; format: functional; settings: Pseudomonas aeruginosa, 60909001, 20 h; in short: as §1
Escherichia coli [34] = test: Antimicrobial activity against Escherichia coli 455/7 after 20 hrs by broth microdilution method; format: functional; settings: 455/7, 20 h; in short: as §2
Klebsiella pneumoniae [35] = test: Antimicrobial activity against Klebsiella pneumoniae 8085 after 20 hrs by broth microdilution method; format: functional; settings: Klebsiella pneumoniae, 8085, 20 h; in short: as §2
Enterobacter cloacae [36] = test: Antimicrobial activity against Enterobacter cloacae Ha89 after 20 hrs by broth microdilution method; format: functional; settings: Ha89, 20 h; in short: as §2
Escherichia coli [37] = test: Antimicrobial activity against Escherichia coli 8474 after 20 hrs by broth microdilution method; format: functional; settings: Escherichia coli, 8474, 20 h; in short: as §2
Klebsiella pneumoniae [38] = test: Antimicrobial activity against Klebsiella pneumoniae 63 after 20 hrs by broth microdilution method; format: functional; settings: Klebsiella pneumoniae, 63, 20 h; in short: as §1
Acinetobacter baumannii [39] = test: Antimicrobial activity against Acinetobacter baumannii ICB 9250 after 20 hrs by broth microdilution method; format: functional; settings: ICB 9250, 20 h; in short: as §2

Molecule: CC[C@H](C)[C@H](NC(=O)[C@H](CCCN)NC(=O)[C@H](CCCNC(=N)N)NC(=O)[C@@H]1CCCN1C(=O)[C@@H]1CCCN1C(=O)[C@H](CCCNC(=N)N)NC(=O)[C@@H]1CCCN1C(=O)[C@H](CCCNC(=N)N)NC(=O)[C@@H]1CCCN1C(=O)[C@H](CC(C)C)NC(=O)[C@H](Cc1ccc(O)cc1)NC(=O)[C@@H]1CCCN1C(=O)[C@@H]1CCCN1C(=O)[C@H](CCCCN)NC(=O)[C@H](CC(=O)O)NC(=O)[C@@H](N)C(C)C)C(=O)N[C@@H](Cc1ccc(O)cc1)C(=O)N[C@@H](CC(N)=O)C(=O)N[C@@H](CCCN)C(N)=O (H-VDKPPYLPRPRPPR[Orn]IYN[Orn]-NH2)
MIC (Pseudomonas aeruginosa [1]): 2 µg/mL (≈ 0.867 µM) | MIC (Enterobacter cloacae [2]): 0.25 µg/mL (≈ 0.108 µM) | MIC (Pseudomonas aeruginosa [3]): 2 µg/mL (≈ 0.867 µM) | MIC (Escherichia coli [4]): 2 µg/mL (≈ 0.867 µM) | MIC (Escherichia coli [5]): 1 µg/mL (≈ 0.434 µM) | MIC (Escherichia coli [6]): 1 µg/mL (≈ 0.434 µM) | half-life at 75 ug/ml [7]: 3 h | MIC (Enterobacter cloacae [8]): 0.5 µg/mL (≈ 0.217 µM) | MIC (Stenotrophomonas [9]): 32 µg/mL (≈ 13.9 µM) | MIC (Acinetobacter baumannii [10]): 1 µg/mL (≈ 0.434 µM) | MIC (Proteus vulgaris [11]): 8 µg/mL (≈ 3.47 µM) | MIC (Micrococcus luteus): 8 µg/mL (≈ 3.47 µM) | MIC (Escherichia coli [12]): 8 µg/mL (≈ 3.47 µM) | MIC (Klebsiella pneumoniae [13]): 1 µg/mL (≈ 0.434 µM) | MIC (Acinetobacter baumannii [14]): 1 µg/mL (≈ 0.434 µM) | Activity (HeLa): Non-toxic | MIC (Escherichia coli [15]): 0.5 µg/mL (≈ 0.217 µM) | MIC (Enterobacter cloacae [16]): 0.5 µg/mL (≈ 0.217 µM) | MIC (Klebsiella pneumoniae [17]): 0.5 µg/mL (≈ 0.217 µM) | MIC (Escherichia coli [18]): 0.5 µg/mL (≈ 0.217 µM) | MIC (Stenotrophomonas [19]): 16 µg/mL (≈ 6.94 µM) | MIC (Klebsiella pneumoniae [20]): 0.5 µg/mL (≈ 0.217 µM) | MIC (Pseudomonas aeruginosa [21]): 1 µg/mL (≈ 0.434 µM) | MIC (Escherichia coli [22]): 1 µg/mL (≈ 0.434 µM) | MIC (Proteus vulgaris [23]): 4 µg/mL (≈ 1.73 µM) | MIC (Pseudomonas aeruginosa [24]): 4 µg/mL (≈ 1.73 µM) | MIC (Pseudomonas aeruginosa [25]): 2 µg/mL (≈ 0.867 µM) | MIC (Acinetobacter baumannii [26]): 1 µg/mL (≈ 0.434 µM) | MIC (Acinetobacter baumannii [27]): 1 µg/mL (≈ 0.434 µM) | MIC (Stenotrophomonas [28]): 32 µg/mL (≈ 13.9 µM) | MIC (Pseudomonas aeruginosa [29]): 2 µg/mL (≈ 0.867 µM) | MIC (Klebsiella pneumoniae [30]): 0.5 µg/mL (≈ 0.217 µM) | MIC (Pseudomonas aeruginosa [31]): 4 µg/mL (≈ 1.73 µM) | Activity (SH-SY5Y): Non-toxic | MIC (Enterobacter cloacae [32]): 0.25 µg/mL (≈ 0.108 µM) | MIC (Pseudomonas aeruginosa [33]): 1 µg/mL (≈ 0.434 µM) | MIC (Escherichia coli [34]): 0.5 µg/mL (≈ 0.217 µM) | MIC (Klebsiella pneumoniae [35]): 0.5 µg/mL (≈ 0.217 µM) | MIC (Enterobacter cloacae [36]): 0.25 µg/mL (≈ 0.108 µM) | MIC (Escherichia coli [37]): 0.5 µg/mL (≈ 0.217 µM) | MIC (Klebsiella pneumoniae [38]): 2 µg/mL (≈ 0.867 µM) | MIC (Acinetobacter baumannii [39]): 0.5 µg/mL (≈ 0.217 µM)

MIC (Micrococcus luteus): 16 µg/mL | MIC (Escherichia coli [12]): 16 µg/mL
Molecule: H-VDKPPYLPRPKPPRRIYNNR-OH

MIC (Micrococcus luteus): 128 µg/mL | MIC (Escherichia coli [12]): 16 µg/mL
Molecule: H-VDKPPYLPRPRPPRRIYNRN-NH2
